These results are taken from ChEMBL document CHEMBL4196195, “( R)- N-(1-Methyl-2-hydroxyethyl)-13-( S)-methyl-arachidonamide (AMG315): A Novel Chiral Potent Endocannabinoid Ligand with Stability to Metabolizing Enzymes” (J Med Chem, 2018).

Calls of active or inactive are those of the source. Bounds are passed on as bounds.

The test system of data set [1] is Mus musculus. Briefly: Antiallodynic activity in CD1 mouse model of CFA-induced inflammatory pain assessed as increase in CFA-reduced mechanical paw withdrawal threshold at 20 mg/kg, ip measured at 10 mins post injection. It counts as functional, organism-based. In outline: (§1)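 Adult male mice (39 ± 10 g), wild-type CD1 or CB1 KO on CD1 background, single housed. CFA:saline 1:1 (20 μL) injected intraplantar into right hind paw; 48 h allowed before dosing. Drug given ip in 5 mL/kg, vehicle group included. Electronic von Frey (90 g probe) after ≥30 min habituation, read in duplicate per paw, at baseline, 48 h post-CFA and 10, 30, 60, 120 min post-dose. Two-way mixed ANOVA with Bonferroni post hoc tests.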

The target of data set [2] is Cannabinoid receptor 2 (Mus musculus, UniProt P47936). Briefly: Displacement of [3H]CP-55,940 from mouse CB2 receptor expressed in HEK293 cell membranes in absence of FAAH inhibitor PMSF by radioligand binding assay. The method in brief:
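Membranes from HEK293 cells expressing human or mouse CB2 (preparations lacking FAAH activity), competing against [3H]CP-55,940. IC50 by nonlinear regression, converted to Ki. Three independent experiments run in triplicate; Ki is the mean of the three.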

Data set [3] has as its target T1, FAAH (fatty-acid amide hydrolase 1) (Homo sapiens, UniProt O00519).
T1 sequence (O00519 whole entry): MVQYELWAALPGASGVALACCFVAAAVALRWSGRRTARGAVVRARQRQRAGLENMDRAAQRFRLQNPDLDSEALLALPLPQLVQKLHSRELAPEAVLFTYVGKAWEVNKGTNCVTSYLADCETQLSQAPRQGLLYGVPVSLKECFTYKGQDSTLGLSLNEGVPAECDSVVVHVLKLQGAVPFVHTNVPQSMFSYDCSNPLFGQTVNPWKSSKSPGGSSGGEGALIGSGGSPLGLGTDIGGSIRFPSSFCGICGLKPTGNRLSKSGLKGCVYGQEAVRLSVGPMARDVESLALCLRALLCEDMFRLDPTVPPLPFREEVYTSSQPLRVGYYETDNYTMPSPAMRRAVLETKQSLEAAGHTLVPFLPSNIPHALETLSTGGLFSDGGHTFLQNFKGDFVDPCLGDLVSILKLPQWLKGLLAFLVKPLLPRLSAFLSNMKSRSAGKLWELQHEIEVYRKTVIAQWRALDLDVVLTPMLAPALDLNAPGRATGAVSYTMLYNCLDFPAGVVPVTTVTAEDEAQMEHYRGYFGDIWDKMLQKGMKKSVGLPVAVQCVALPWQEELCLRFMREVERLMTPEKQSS
Briefly: Stability assessed as half life for human FAAH-mediated compound hydrolysis by LC-MS/MS analysis. It counts as ADME. Conditions: human FAAH (fatty-acid amide hydrolase 1). The method in brief: (§2)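 Expressed, partially purified rat or human FAAH incubated with compound, or AEA as reference substrate, for 30 min. Aliquots at time points quenched in acetonitrile to precipitate protein. Remaining compound measured by LC-MS/MS on a cyano column with 10 mM ammonium acetate pH 7.3/methanol at 0.5 mL/min.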

The target in data set [4] is Cannabinoid receptor 1 (Rattus norvegicus) (UniProt P20272). Briefly: Agonist activity at rat CB1 receptor expressed in HEK293 cells assessed as inhibition of forskolin-induced cAMP accumulation incubated for 30 mins relative to 500 nM CP-55,940. It counts as functional, cell-based. A general note: cAMP levels reflect the balance of adenylyl cyclase and phosphodiesterase activity.

Data set [5] relates to Mus musculus. Briefly: Antiallodynic activity in CD1 mouse model of CFA-induced inflammatory pain assessed as increase in CFA-reduced mechanical paw withdrawal threshold at 20 mg/kg, ip measured at 30 mins post injection. It is filed as functional, organism-based. The method in brief:
as §1

Data set [6] addresses T2, FAAH (fatty-acid amide hydrolase 1) (Rattus norvegicus, UniProt P97612).
T2 sequence (P97612 whole entry): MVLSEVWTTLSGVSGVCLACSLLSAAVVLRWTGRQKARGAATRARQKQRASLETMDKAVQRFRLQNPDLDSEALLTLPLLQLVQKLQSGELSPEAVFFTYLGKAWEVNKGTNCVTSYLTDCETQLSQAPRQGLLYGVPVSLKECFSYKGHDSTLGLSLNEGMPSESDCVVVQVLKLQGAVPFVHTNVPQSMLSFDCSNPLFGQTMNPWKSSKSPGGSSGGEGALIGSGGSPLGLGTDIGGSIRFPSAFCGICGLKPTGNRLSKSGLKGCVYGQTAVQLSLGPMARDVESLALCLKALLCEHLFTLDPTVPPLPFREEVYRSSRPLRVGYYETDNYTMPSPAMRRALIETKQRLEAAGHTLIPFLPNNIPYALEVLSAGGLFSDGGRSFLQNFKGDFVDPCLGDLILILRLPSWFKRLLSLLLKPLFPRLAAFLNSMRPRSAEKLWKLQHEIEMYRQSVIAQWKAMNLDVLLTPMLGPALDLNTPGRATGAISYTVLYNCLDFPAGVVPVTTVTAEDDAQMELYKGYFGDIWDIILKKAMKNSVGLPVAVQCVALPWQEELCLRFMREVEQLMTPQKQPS
Briefly: Stability assessed as half life for rat FAAH-mediated compound hydrolysis by LC-MS/MS analysis. It counts as ADME. The conditions noted are these: rat FAAH (fatty-acid amide hydrolase 1). The method in brief:
as §2

In data set [7] the target is Cannabinoid receptor 2 (Homo sapiens, UniProt P34972). Briefly: Displacement of [3H]CP-55,940 from human CB2 receptor expressed in HEK293 cell membranes in absence of FAAH inhibitor PMSF by radioligand binding assay. For orientation: Displacement assays read how much labelled ligand stays bound in the presence of the test substance.
Data set [8] concerns the target T3, Cannabinoid receptor 1 (Rattus norvegicus, UniProt P20272). Briefly: Agonist activity at rat CB1 receptor expressed in HEK293 cells assessed as inhibition of forskolin-induced cAMP accumulation incubated for 30 mins. It counts as functional, cell-based. The conditions noted are these: read-out: EC50. The method in brief:
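HEK293 cells stably expressing rCB1, harvested with nonenzymatic dissociation reagent, washed in HBSS, 1000–1500 cells/well. Test compound at various concentrations with forskolin (2 μM final) in stimulation buffer, 30 min at room temperature. cAMP read by TR-FRET (Eu-cAMP tracer plus ULight anti-cAMP, 60 min room temperature). Forskolin-stimulated cAMP set to 100%. EC50 from nonlinear regression; two independent experiments in triplicate.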

Data set [9] addresses T4, Prostaglandin G/H synthase 2 (Mus musculus, UniProt Q05769).
T4 sequence (Q05769 whole entry): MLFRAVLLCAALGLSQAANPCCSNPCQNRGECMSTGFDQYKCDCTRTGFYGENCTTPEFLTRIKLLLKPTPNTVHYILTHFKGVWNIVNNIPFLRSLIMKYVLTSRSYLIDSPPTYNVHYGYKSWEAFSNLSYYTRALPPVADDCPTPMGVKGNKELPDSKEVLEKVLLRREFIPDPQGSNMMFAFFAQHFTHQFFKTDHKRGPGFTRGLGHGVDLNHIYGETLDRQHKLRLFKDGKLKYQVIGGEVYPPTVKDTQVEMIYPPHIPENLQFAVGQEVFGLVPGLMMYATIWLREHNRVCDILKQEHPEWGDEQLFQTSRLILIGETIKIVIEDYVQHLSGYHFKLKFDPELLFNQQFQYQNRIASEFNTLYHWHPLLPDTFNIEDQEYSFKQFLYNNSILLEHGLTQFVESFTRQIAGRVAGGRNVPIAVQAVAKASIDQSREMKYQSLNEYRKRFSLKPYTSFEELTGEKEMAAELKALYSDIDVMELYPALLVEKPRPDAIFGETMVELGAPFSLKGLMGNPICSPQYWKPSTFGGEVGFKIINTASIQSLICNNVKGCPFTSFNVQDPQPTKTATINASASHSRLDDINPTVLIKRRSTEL
Briefly: Stability assessed as mouse COX2-mediated compound oxidation by measuring oxygen consumption by polarographic assay. It is filed as ADME.

Data set [10] has as its target T2, FAAH (fatty-acid amide hydrolase 1). Briefly: Stability assessed as rat FAAH-mediated compound hydrolysis by LC-MS/MS analysis. The conditions noted are these: rat FAAH (fatty-acid amide hydrolase 1), read-out: Stability. It counts as ADME. In outline: as §2
Data set [11] has as its target T1, FAAH (fatty-acid amide hydrolase 1). Briefly: Stability assessed as human FAAH-mediated compound hydrolysis by LC-MS/MS analysis. Conditions: human FAAH (fatty-acid amide hydrolase 1), read-out: Stability. It is filed as ADME. In outline: as §2
For data set [12], the target named is T3, Cannabinoid receptor 1. Briefly: Displacement of [3H]CP-55,940 from CB1 receptor in rat brain membranes in absence of FAAH inhibitor PMSF by radioligand binding assay. It counts as cell membranes, Membrane.
Data set [13] addresses T3, Cannabinoid receptor 1. Briefly: Displacement of [3H]CP-55,940 from CB1 receptor in rat brain membranes in presence of FAAH inhibitor PMSF by radioligand binding assay. It counts as cell membranes, Membrane.

T3 sequence (P20272 whole entry): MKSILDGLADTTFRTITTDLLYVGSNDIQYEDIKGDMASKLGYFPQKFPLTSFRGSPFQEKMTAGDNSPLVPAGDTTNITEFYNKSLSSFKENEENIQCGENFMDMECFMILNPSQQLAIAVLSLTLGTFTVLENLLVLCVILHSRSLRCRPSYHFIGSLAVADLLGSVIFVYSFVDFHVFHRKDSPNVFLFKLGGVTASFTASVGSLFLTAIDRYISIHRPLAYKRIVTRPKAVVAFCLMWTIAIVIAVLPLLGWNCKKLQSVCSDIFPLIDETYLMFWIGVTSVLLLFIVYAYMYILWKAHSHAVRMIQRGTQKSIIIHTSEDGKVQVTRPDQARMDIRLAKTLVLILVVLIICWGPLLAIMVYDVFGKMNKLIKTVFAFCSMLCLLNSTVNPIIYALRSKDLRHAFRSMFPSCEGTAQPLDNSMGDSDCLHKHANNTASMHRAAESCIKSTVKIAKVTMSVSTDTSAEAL
Cannabinoid receptor 1 (Rattus norvegicus), sequence (P20272 whole entry): as above
Cannabinoid receptor 2 (Mus musculus, UniProt P47936), sequence (P47936 whole entry): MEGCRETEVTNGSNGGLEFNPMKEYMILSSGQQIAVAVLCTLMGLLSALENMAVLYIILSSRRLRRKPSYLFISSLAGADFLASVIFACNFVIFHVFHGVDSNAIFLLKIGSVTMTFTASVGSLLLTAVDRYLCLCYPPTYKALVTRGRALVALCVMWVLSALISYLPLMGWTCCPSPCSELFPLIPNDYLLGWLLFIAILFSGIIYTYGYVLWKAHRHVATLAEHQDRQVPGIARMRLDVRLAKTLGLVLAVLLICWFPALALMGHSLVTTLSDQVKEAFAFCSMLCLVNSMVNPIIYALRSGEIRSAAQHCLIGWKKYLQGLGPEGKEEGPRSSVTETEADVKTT
Cannabinoid receptor 2 (Homo sapiens, UniProt P34972), sequence (P34972 whole entry): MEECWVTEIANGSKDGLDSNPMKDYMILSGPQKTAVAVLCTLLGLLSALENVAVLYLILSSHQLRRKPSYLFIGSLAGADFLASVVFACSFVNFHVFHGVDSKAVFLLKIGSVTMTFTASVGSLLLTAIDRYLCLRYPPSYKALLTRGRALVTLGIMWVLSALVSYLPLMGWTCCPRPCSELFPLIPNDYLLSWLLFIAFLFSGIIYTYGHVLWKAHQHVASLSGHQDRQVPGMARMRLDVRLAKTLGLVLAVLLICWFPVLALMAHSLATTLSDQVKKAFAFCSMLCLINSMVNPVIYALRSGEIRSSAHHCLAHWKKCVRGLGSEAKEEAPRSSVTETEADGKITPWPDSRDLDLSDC

One may read the Ki as a dissociation constant, usually derived from enzyme kinetics or from competition with a known ligand. Usually Emax stands for the size of the effect at its maximum, as opposed to the concentration needed. As for `CCCCC/C=C\C/C=C\C/C=C\C/C=C\CCCC(=O)NCCO` [ANANDAMIDE], the result in the data set on Mus musculus [1] was Active. The compound further returned an inhibition constant (Ki) on Cannabinoid receptor 2 [2] greater than 1000 nM. Further, the half-life in data set [3] is 13.2 min; in data set [6], 12.1 min. Moreover, the maximal effect (Emax) in [4] was 61%. Moreover, in the data set on Mus musculus [5], the outcome was inactive.
By EC50 is commonly meant the midpoint of the concentration-response curve. Regarding `CCCCC/C=C\C/C=C\C/C=C\[C@H](C)/C=C\CCCC(=O)N[C@H](C)CO`, the Ki at Cannabinoid receptor 2 [7] was determined as 12.8 nM; at Cannabinoid receptor 2 [2] it was 19.8 nM; on Cannabinoid receptor 1 [12], 4.6 nM; at Cannabinoid receptor 1 [13], 2.2 nM. Besides, on Cannabinoid receptor 1 [8], the concentration for a half-maximal effect (EC50) was found to be 28.4 nM. Further, the Stability entry in data set [9] was “Stable”. For the same compound, the half-life in data set [10] and in data set [11] was 30 min each time. Further, the Emax in data set [4] came out at 100%.
